This note sets out measurements from PubChem BioAssay.

SMILES strings stand for the structures. A number with no mark means an inactive call.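 How the source made its calls, unless noted: active means viability at or below 30% in both replicate assays; inconclusive means viability at or below 30% in just one of the two assays; inactive means the rest.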

The first assay is described as follows: reduced viability of SK-BR-3 breast cancer cells – cell-based, 24 h, human, pilot screen (AID 572;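 active means viability at or below 10% of carrier control in both of two separate runs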;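 further: compound exposure lasted between 18 and 24 h rather than exactly 24 h; 100% = carrier-treated control wells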). The settings on record: SK-BR-3 viability, CellTiter-Glo luminescence, at 10 µM, hits give low values. Background: Cellular ATP, detected with luciferase, serves as a proxy for viable cell number.
Turning to `Cc1cc(=O)oc(C)c1C(=O)O`, the viability is 102%. On the same count and under the same terms, the result for `COc1cccc(CN=CC2=C(O)CC(C)(C)CC2=O)c1OC` reads 106%; that for `O=C(CCNC(=O)Cn1ccc2ccccc2c1=O)NCCN1CCN(c2ccccc2F)CC1`, 96%; that for `Cn1cccc1Cc1nnc(SCC(N)=O)n1-c1ccc(F)cc1`, 88%.

`N#CC1=C(N)N(c2ccccc2)C(c2ccco2)C1(C#N)C#N` (configuration not stated): the viability was 95.5%. As to `CCCNC(=O)C1=C(C)C(=O)OC12CCC(C)CC2` (configuration not stated), the viability is 94.5%.

`CCCS(=O)(=O)C(=C1Nc2ccccc2N1)S(=O)(=O)CCC`: the viability is 105%.

Turning to `O=C(CC(CC(=O)c1ccccc1)C(=O)O)c1ccccc1`, the viability was 89%. Consider `CCS(=O)(=O)N1CCC(C(=O)NC2CCCCC2)CC1`, for which the viability was 113%. The same measure, in the same setting: the result for `COc1ccc(N2C(=O)C3CCCN3C2c2ccc(F)cc2)cc1Cl` (configuration not stated) reads 102%; that for `O=C(Nc1nccs1)c1ccc(Cl)c(S(=O)(=O)N2CCCCC2)c1`, 89%. Same read-out and setting: as for `CC(=O)N1CCc2cc(S(=O)(=O)CCC(=O)Nc3cccc(F)c3)ccc21`, the figure is 109%; as for `Oc1ccc(N2CCN(C(c3cccnc3)c3nnnn3Cc3ccccc3)CC2)cc1` (configuration not stated), 85%; as for `CCOP(=O)(c1ccc(N(C)C)cc1)C(O)c1c(Cl)cccc1Cl` (configuration not stated), 83%. Still for that read-out and setting: the result for `CCCn1c(SCC(=O)NC(C)(C)C)nnc1C(C)C` reads 110%; that for `CCCCOC(=O)Cn1c(=N)n(CCN2CCOCC2)c2ccccc21`, 77%.

In the case of `CCOC(=O)c1c(C)n(C)c2ccc(O)c(S(=O)(=O)c3ccccc3)c12`, the viability was 91.5%. Consider `CCN1CCN(CCNC(=O)c2cn(C(C)c3ccccc3F)nn2)CC1` (configuration not stated), for which the viability was 122%.

Consider `Cc1ccnc(NS(=O)(=O)c2ccc(NC(=O)Cc3cccs3)cc2)n1`, for which the viability is 94.5%. For `c1ccc(CSCc2cn3ccsc3n2)cc1`, the viability is 93.5%.

On to `Cc1nnc(N(C)C(=O)c2cccnc2)s1`, for which the viability is 110%. Same read-out and setting: the result for `O=C(NC1CCCCC1)C(c1ccco1)N(Cc1cccnc1)C(=O)C1COc2ccccc2O1` (configuration not stated) reads 100%; that for `Cc1cc(Cn2ccnc2)c(C)cc1Cn1ccnc1`, 82%.

Another assay is described as follows: HUVEC growth inhibition – cell-based, human, primary screen (AID 575).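 Further: 100% = median of untreated cell wells with 0.1% DMSO on each plate.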 The note with it: HUVEC proliferation, CellTiter-Glo luminescence, 72 h; at 10 µM; hits give low values. The method in brief: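 Timing: 72 h treatment at 37 °C; material: HUVEC primary cells; technique: CellTiter-Glo luminescence measuring cellular ATP; controls: vehicle and MePR control wells; measure: percent of median DMSO-control luminescence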
Consider `CC(=O)Nc1ccc(NS(=O)(=O)c2ccc(Cl)c(C(=O)O)c2)cc1`, for which the viability is 100%.

`CCN1CCCC1CNCc1ccc(Cl)cc1Cl` (configuration not stated): the viability is 111%. On the same count and under the same terms, the result for `Cc1sc2ncnc(SCC(=O)N3CCCC3)c2c1C` reads 78.1%; that for `Brc1ccc2[nH]ncc2c1`, 110%; that for `CCOC(=O)c1cccc(NC(=O)CSc2nc3cccnc3n2C)c1`, 71.4%.

For `CCn1c(SCC(=O)N2c3ccccc3CCc3ccccc32)nc2c1c(=O)n(C)c(=O)n2C`, the viability is 92.5%. On to `CCN(C(=O)CN1CCN(c2ccccc2OC)CC1)c1c(N)n(Cc2ccccc2)c(=O)[nH]c1=O`, for which the viability is 98.7%. The same measure, in the same setting: as for `O=C(NCc1ccccn1)c1ccc2nc(-c3ccco3)c(-c3ccco3)nc2c1`, the figure is 111%; as for `COCCNC(=O)c1c(N)n(/N=C/c2cccs2)c2nc3ccccc3nc12`, 78.2%; as for `CN(C)Cc1c(O)ccc2oc(Cc3ccccc3)cc12`, 91.2%.

As for `COc1cc(/C=N/n2c(C)nnc2C)cc(OC)c1OC`, the viability was 105%. Same read-out and setting: as for `Cn1c(=O)c2c(nc(NCc3ccco3)n2C/C=C/c2ccccc2)n(C)c1=O`, the figure is 89.3%; as for `CCn1c(C(Cc2ccccc2)NC(=O)COC)nc2ccccc21` (configuration not stated), 102%. The same measure, in the same setting: the result for `COc1ccccc1OCc1ccc(C(=O)Nc2ccncc2)o1` reads 84.9%; that for `COc1ccc(OC)c(-n2nnnc2SCC(=O)NCc2ccc3c(c2)OCO3)c1`, 84.4%.

As for `O=C(CSc1nnc(-c2cnccn2)n1Cc1ccco1)c1ccc(Cl)cc1`, the viability is 105%. Consider `Cc1cc(=O)oc(C)c1C(=O)O`, for which the viability is 97.1%. Still for that read-out and setting: the result for `COc1cccc(CN=CC2=C(O)CC(C)(C)CC2=O)c1OC` reads 101%; that for `O=C(CCNC(=O)Cn1ccc2ccccc2c1=O)NCCN1CCN(c2ccccc2F)CC1`, 99.2%. Same read-out and setting: the result for `Cn1cccc1Cc1nnc(SCC(N)=O)n1-c1ccc(F)cc1` reads 98.5%; that for `N#CC1=C(N)N(c2ccccc2)C(c2ccco2)C1(C#N)C#N` (configuration not stated), 102%. Still for that read-out and setting: as for `CCCNC(=O)C1=C(C)C(=O)OC12CCC(C)CC2` (configuration not stated), the figure is 87.2%. Regarding `CCCS(=O)(=O)C(=C1Nc2ccccc2N1)S(=O)(=O)CCC`, the viability is 93.4%. In the case of `O=C(CC(CC(=O)c1ccccc1)C(=O)O)c1ccccc1`, the viability was 107%. Take `CCS(=O)(=O)N1CCC(C(=O)NC2CCCCC2)CC1`: the viability is 92.7%.

As to `COc1ccc(N2C(=O)C3CCCN3C2c2ccc(F)cc2)cc1Cl` (configuration not stated), the viability was 84.2%. On the same count and under the same terms, as for `O=C(Nc1nccs1)c1ccc(Cl)c(S(=O)(=O)N2CCCCC2)c1`, the figure is 84.3%. The same measure, in the same setting: the result for `CC(=O)N1CCc2cc(S(=O)(=O)CCC(=O)Nc3cccc(F)c3)ccc21` reads 97.3%; that for `Oc1ccc(N2CCN(C(c3cccnc3)c3nnnn3Cc3ccccc3)CC2)cc1` (configuration not stated), 83.5%; that for `CCOP(=O)(c1ccc(N(C)C)cc1)C(O)c1c(Cl)cccc1Cl` (configuration not stated), 97.4%. Turning to `CCCn1c(SCC(=O)NC(C)(C)C)nnc1C(C)C`, the viability is 95.9%. On the same count and under the same terms, the result for `CCCCOC(=O)Cn1c(=N)n(CCN2CCOCC2)c2ccccc21` reads 85.4%; that for `CCOC(=O)c1c(C)n(C)c2ccc(O)c(S(=O)(=O)c3ccccc3)c12`, 103%. For the molecule `CCN1CCN(CCNC(=O)c2cn(C(C)c3ccccc3F)nn2)CC1` (configuration not stated), the viability was 82.3%. Regarding `Cc1ccnc(NS(=O)(=O)c2ccc(NC(=O)Cc3cccs3)cc2)n1`, the viability is 87.6%. On the same count and under the same terms, the result for `c1ccc(CSCc2cn3ccsc3n2)cc1` reads 104%; that for `Cc1nnc(N(C)C(=O)c2cccnc2)s1`, 93.1%. Take `O=C(NC1CCCCC1)C(c1ccco1)N(Cc1cccnc1)C(=O)C1COc2ccccc2O1` (configuration not stated): the viability is 91.4%. Still for that read-out and setting: the result for `Cc1cc(Cn2ccnc2)c(C)cc1Cn1ccnc1` reads 107%.

What is called viability is a read-out of living cells in per cent, often relative to untreated cells.
